In paper PMC2847577 (Molecular cell, 2009):
Changes are numbered by the printed parent chain. Numbers in names are those of the source. Where two headings read alike, the source gives them in different places. Blank lines part the entries; values can stand above or below the molecule they belong to. No end group written: not given here.

Key:
SPOP^MATH [1] = target: SPOP^MATH (Homo sapiens, UniProt O43791); test: Surface Plasmon Resonance; assay type: binding; details: Surface Plasmon Resonance (BIACORE), wildtype SPOP^MATH
Procedure, shortened: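 SPOP MATH domain expressed in E. coli BL21(DE3) GOLD as a GST fusion and purified by affinity, ion-exchange and gel-filtration chromatography. Binding of substrate-derived SPOP-binding-consensus peptides was measured by surface plasmon resonance on a BIACORE3000, and binding constants were reported.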

Puc^93-107 (Drosophila) = test: SPR
Puc^1-390 (Drosophila) [2] = test: AUC
Puc^1-390 (Drosophila) [3] = test: AUC; remark: listed apart in the source
crystal structure = target: the molecule itself; test: crystal structure
AUC = target: the molecule itself; test: AUC
Cul3^NTD = Cul3^NTD (UniProt Q13618 1-384); test: AUC
SPOP^MATH [4] = target: SPOP^MATH (human, UniProt O43791 28-166); test: crystal structure

Cul3^NTD, sequence (Q13618 1-384): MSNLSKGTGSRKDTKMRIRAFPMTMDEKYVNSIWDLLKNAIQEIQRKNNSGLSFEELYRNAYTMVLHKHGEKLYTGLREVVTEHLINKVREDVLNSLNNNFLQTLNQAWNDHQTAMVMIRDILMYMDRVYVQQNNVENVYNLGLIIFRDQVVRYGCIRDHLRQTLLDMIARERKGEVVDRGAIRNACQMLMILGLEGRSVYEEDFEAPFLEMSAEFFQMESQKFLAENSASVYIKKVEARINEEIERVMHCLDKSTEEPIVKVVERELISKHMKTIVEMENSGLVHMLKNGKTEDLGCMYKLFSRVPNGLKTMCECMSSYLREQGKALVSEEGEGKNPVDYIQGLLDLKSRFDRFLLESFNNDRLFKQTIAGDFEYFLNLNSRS

Molecule: DSTTEGTPADGFTVL [MacroH2A pep2]
binding to SPOP^MATH (result in words) (SPOP^MATH [1]): negligible binding

Molecule: SPOP^MATH (from UniProt O43791 28-166) (domain or fragment)
Kd (Puc^93-107 (Drosophila)): 4 µM

Molecule: MacroH2A^166-179: Synthetic peptide for the MacroH2A SPOP-binding region, residues 166-179 (KAASADSTTEGTPAD)
binding to SPOP^MATH (result in words) (SPOP^MATH [1]): sufficient for binding

Molecule: Ac-LACDEVTSTTSSSTA (N-terminus assumed) [Puc^93-107]
binding to SPOP^MATH (result in words) (SPOP^MATH [1]): sufficient for binding

B1: Gig^1-258 (domain or fragment, human, UniProt Q9H2C0 1-258, looked up)
chain: MAEGSAVSDPQHAARLLRALSSFREESRFCDAHLVLDGEEIPVQKNILAAASPYIRTKLNYNPPKDDGSTYKIELEGISVMVMREILDYIFSGQIRLNEDTIQDVVQAADLLLLTDLKTLCCEFLEGCIAAENCIGIRDFALHYCLHHVHYLATEYLETHFRDVSSTEEFLELSPQKLKEVISLEKLNVGNERYVFEAVIRWIAHDTEIRKVHMKDVMSALWVSGLDSSYLREQMLNEPLVREIVKECSNIPLSQPQQ
modifications: selenomethionines (structure phased by SAD)
binding result (crystal structure): binds

B2: SPOP^MATH-BTB+ (domain or fragment, human, UniProt O43791 28-329, looked up)
chain: KVVKFSYMWTINNFSFCREEMGEVIKSSTFSSGANDKLKWCLRVNPKGLDEESKDYLSLYLLLVSCPKSEVRAKFKFSILNAKGEETKAMESQRAYRFVQGKDWGFKKFIRRDFLLDEANGLLPDDKLTLFCEVSVVQDSVNISGQNTMNMVKVPECRLADELGGLWENSRFTDCCLCVAGQEFQAHKAILAARSPVFSAMFEHEMEESKKNRVEINDVEPEVFKEMMCFIYTGKAPNLDKMADDLLAAADKYALERLKVMCEDALCSNLSVENAAEILILADLHSADQLKTQAVDFINYHA
binding result (AUC): binds

B3: SPOP^BTB (domain or fragment, human, UniProt O43791 173-297, looked up)
chain: QNTMNMVKVPECRLADELGGLWENSRFTDCCLCVAGQEFQAHKAILAARSPVFSAMFEHEMEESKKNRVEINDVEPEVFKEMMCFIYTGKAPNLDKMADDLLAAADKYALERLKVMCEDALCSNL
stoichiometry N (Cul3^NTD): 1 SPOP per Cul3 (2:2)

B4: SPOP^BTB+ (domain or fragment, human, UniProt O43791 172-329, looked up)
chain: GQNTMNMVKVPECRLADELGGLWENSRFTDCCLCVAGQEFQAHKAILAARSPVFSAMFEHEMEESKKNRVEINDVEPEVFKEMMCFIYTGKAPNLDKMADDLLAAADKYALERLKVMCEDALCSNLSVENAAEILILADLHSADQLKTQAVDFINYHA
stoichiometry N (Cul3^NTD): 1 SPOP per Cul3 (2:2)
binding result (crystal structure): binds

B5: SPOP^BTB+ L186D, L190D, L193D, I217K (domain or fragment, human, UniProt O43791 172-329, looked up)
chain: B4 chain with L15D, L19D, L22D, I46K
stoichiometry N (Cul3^NTD): 1 SPOP per Cul3 (1:1)

Now from value to molecule:

stoichiometry N (Puc^1-390 (Drosophila) [2]): 2 SPOP per Puc
stoichiometry N (Puc^1-390 (Drosophila) [3]): 2 SPOP per Puc
Molecule: SPOP^MATH-BTB+ (from UniProt O43791 28-329) (domain or fragment)

binding result (SPOP^MATH [4]): binds
B6: Ci SBC2 peptide (peptide)
peptide: NTLFPDVSSSTH

binding result (SPOP^MATH [4]): binds
B7: Puc SBC1_pep1 (peptide)
peptide: DEVTSTTSSS

binding result (SPOP^MATH [4]): binds
B8: MacroH2A_pep1 (peptide)
peptide: KAASADSTTEGTPAD
